Measured values from ChEMBL document CHEMBL5058577, “EUbOPEN Chemogenomics Library 2 (Multiplex)” (2022).

Tested on: Fibroblast
Assay: Multiplex assay against human fibroblast
Type: toxicity, cell-based
In short: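 Per cents of healthy-nucleus cells form the tubulin, mitochondrial-mass and membrane-permeability phenotype values. Live cells were stained at seeding with Hoechst33342, BioTracker Green Microtubule Cytoskeleton Dye, MitoTracker Red and Annexin V Alexa Fluor 680. After compound addition they were imaged on a CQ1 microscope at 37°C and 5% CO2, and CellPathfinder machine-learning gating split them into Hoechst high-intensity objects or normal cells, normal cells into healthy, pyknosed or fragmented nuclei, and pyknosed cells into mitotic or apoptotic.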

[1] = 12 h, 1 µM, compound concentration 1 uM, replicate 1
[2] = 12 h, 1 µM, compound concentration 1 uM, replicate 2
[3] = 12 h, 10 µM, compound concentration 10 uM, replicate 1
[4] = 12 h, 10 µM, compound concentration 10 uM, replicate 2
[5] = 24 h, 1 µM, compound concentration 1 uM, replicate 1
[6] = 24 h, 1 µM, compound concentration 1 uM, replicate 2
[7] = 24 h, 10 µM, compound concentration 10 uM, replicate 1
[8] = 24 h, 10 µM, compound concentration 10 uM, replicate 2
[9] = 48 h, 1 µM, compound concentration 1 uM, replicate 1
[10] = 48 h, 1 µM, compound concentration 1 uM, replicate 2
[11] = 48 h, 10 µM, compound concentration 10 uM, replicate 1
[12] = 48 h, 10 µM, compound concentration 10 uM, replicate 2

COc1cc(Nc2ncc3c(n2)-c2ccc(Cl)cc2C(c2c(F)cccc2OC)=NC3)ccc1C(=O)O [ALISERTIB]
Population Apoptotic (%) [1]: 39%
Population Fragmented Nuclei (%) [1]: 11%
Population Healthy Nuclei (%) [1]: 66%
Population Hoechst High Intensity Objects (%) [1]: 1%
Population Membrane Permeable-Phenotype (%) [1]: 2%
Population Mitochondria Different-Phenotype (%) [1]: 4%
Population Mitotic Cells (%) [1]: 60%
Population Normal (%) [1]: 98%
Population Pyknosed Nuclei (%) [1]: 21%
Population Tubulin-Different-Phenotype (%) [1]: 23%
Population Apoptotic (%) [2]: 42%
Population Fragmented Nuclei (%) [2]: 18%
Population Healthy Nuclei (%) [2]: 47%
Population Hoechst High Intensity Objects (%) [2]: 8%
Population Membrane Permeable-Phenotype (%) [2]: 7%
Population Mitochondria Different-Phenotype (%) [2]: 7%
Population Mitotic Cells (%) [2]: 57%
Population Normal (%) [2]: 91%
Population Pyknosed Nuclei (%) [2]: 33%
Population Tubulin-Different-Phenotype (%) [2]: 41%
Population Apoptotic (%) [3]: 56%
Population Fragmented Nuclei (%) [3]: 28%
Population Healthy Nuclei (%) [3]: 47%
Population Hoechst High Intensity Objects (%) [3]: 13%
Population Membrane Permeable-Phenotype (%) [3]: 1%
Population Mitochondria Different-Phenotype (%) [3]: 22%
Population Mitotic Cells (%) [3]: 43%
Population Normal (%) [3]: 86%
Population Pyknosed Nuclei (%) [3]: 24%
Population Tubulin-Different-Phenotype (%) [3]: 69%
Total Cell Count [3]: 209
Population Apoptotic (%) [4]: 48%
Population Fragmented Nuclei (%) [4]: 35%
Population Healthy Nuclei (%) [4]: 30%
Population Hoechst High Intensity Objects (%) [4]: 8%
Population Membrane Permeable-Phenotype (%) [4]: 4%
Population Mitochondria Different-Phenotype (%) [4]: 16%
Population Mitotic Cells (%) [4]: 51%
Population Normal (%) [4]: 91%
Population Pyknosed Nuclei (%) [4]: 33%
Population Tubulin-Different-Phenotype (%) [4]: 64%
Total Cell Count [4]: 89
Population Apoptotic (%) [5]: 36%
Population Fragmented Nuclei (%) [5]: 12%
Population Healthy Nuclei (%) [5]: 69%
Population Hoechst High Intensity Objects (%) [5]: 2%
Population Membrane Permeable-Phenotype (%) [5]: 2%
Population Mitochondria Different-Phenotype (%) [5]: 6%
Population Mitotic Cells (%) [5]: 63%
Population Normal (%) [5]: 97%
Population Pyknosed Nuclei (%) [5]: 18%
Population Tubulin-Different-Phenotype (%) [5]: 28%
Total Cell Count [5]: 123
Population Apoptotic (%) [6]: 48%
Population Fragmented Nuclei (%) [6]: 26%
Population Healthy Nuclei (%) [6]: 47%
Population Hoechst High Intensity Objects (%) [6]: 4%
Population Membrane Permeable-Phenotype (%) [6]: 4%
Population Mitotic Cells (%) [6]: 51%
Population Normal (%) [6]: 95%
Population Pyknosed Nuclei (%) [6]: 26%
Population Tubulin-Different-Phenotype (%) [6]: 47%
Population Apoptotic (%) [7]: 64%
Population Fragmented Nuclei (%) [7]: 29%
Population Healthy Nuclei (%) [7]: 44%
Population Hoechst High Intensity Objects (%) [7]: 13%
Population Membrane Permeable-Phenotype (%) [7]: 1%
Population Mitochondria Different-Phenotype (%) [7]: 24%
Population Mitotic Cells (%) [7]: 35%
Population Normal (%) [7]: 86%
Population Pyknosed Nuclei (%) [7]: 25%
Population Tubulin-Different-Phenotype (%) [7]: 68%
Total Cell Count [7]: 191
Population Apoptotic (%) [8]: 56%
Population Fragmented Nuclei (%) [8]: 45%
Population Healthy Nuclei (%) [8]: 36%
Population Hoechst High Intensity Objects (%) [8]: 5%
Population Membrane Permeable-Phenotype (%) [8]: 0%
Population Mitochondria Different-Phenotype (%) [8]: 9%
Population Mitotic Cells (%) [8]: 43%
Population Normal (%) [8]: 94%
Population Pyknosed Nuclei (%) [8]: 18%
Population Tubulin-Different-Phenotype (%) [8]: 71%
Total Cell Count [8]: 93
Population Apoptotic (%) [9]: 57%
Population Fragmented Nuclei (%) [9]: 15%
Population Healthy Nuclei (%) [9]: 65%
Population Hoechst High Intensity Objects (%) [9]: 5%
Population Membrane Permeable-Phenotype (%) [9]: 4%
Population Mitochondria Different-Phenotype (%) [9]: 5%
Population Mitotic Cells (%) [9]: 42%
Population Normal (%) [9]: 94%
Population Pyknosed Nuclei (%) [9]: 19%
Population Tubulin-Different-Phenotype (%) [9]: 32%
Total Cell Count [9]: 115
Population Apoptotic (%) [10]: 38%
Population Fragmented Nuclei (%) [10]: 33%
Population Healthy Nuclei (%) [10]: 42%
Population Membrane Permeable-Phenotype (%) [10]: 7%
Population Mitotic Cells (%) [10]: 61%
Population Pyknosed Nuclei (%) [10]: 24%
Population Tubulin-Different-Phenotype (%) [10]: 54%
Population Apoptotic (%) [11]: 84%
Population Fragmented Nuclei (%) [11]: 38%
Population Healthy Nuclei (%) [11]: 35%
Population Hoechst High Intensity Objects (%) [11]: 23%
Population Membrane Permeable-Phenotype (%) [11]: 5%
Population Mitochondria Different-Phenotype (%) [11]: 37%
Population Mitotic Cells (%) [11]: 15%
Population Normal (%) [11]: 76%
Population Pyknosed Nuclei (%) [11]: 26%
Population Tubulin-Different-Phenotype (%) [11]: 80%
Total Cell Count [11]: 188
Population Apoptotic (%) [12]: 66%
Population Fragmented Nuclei (%) [12]: 37%
Population Healthy Nuclei (%) [12]: 51%
Population Hoechst High Intensity Objects (%) [12]: 8%
Population Membrane Permeable-Phenotype (%) [12]: 2%
Population Mitochondria Different-Phenotype (%) [12]: 15%
Population Mitotic Cells (%) [12]: 33%
Population Normal (%) [12]: 91%
Population Pyknosed Nuclei (%) [12]: 11%
Population Tubulin-Different-Phenotype (%) [12]: 65%
Total Cell Count [12]: 85
